Source: ChEMBL document CHEMBL4813970, “Design, synthesis and evaluation of novel dimethylamino chalcone-O-alkylamines derivatives as potential multifunctional agents against Alzheimer's disease” (Eur J Med Chem, 2021)
Active and inactive are the calls of the source. The calls are words filed in the database; no cut-off is given here.

Assays:
[1] = molecular target: Amyloid-beta precursor protein (Homo sapiens, UniProt P05067); assay: Inhibition of self-induced amyloid beta (1 to 42) (unknown origin) aggregation by T-fluorescence assay relative to control; settings: read-out: IC50
Amyloid-beta precursor protein, sequence (P05067 whole entry): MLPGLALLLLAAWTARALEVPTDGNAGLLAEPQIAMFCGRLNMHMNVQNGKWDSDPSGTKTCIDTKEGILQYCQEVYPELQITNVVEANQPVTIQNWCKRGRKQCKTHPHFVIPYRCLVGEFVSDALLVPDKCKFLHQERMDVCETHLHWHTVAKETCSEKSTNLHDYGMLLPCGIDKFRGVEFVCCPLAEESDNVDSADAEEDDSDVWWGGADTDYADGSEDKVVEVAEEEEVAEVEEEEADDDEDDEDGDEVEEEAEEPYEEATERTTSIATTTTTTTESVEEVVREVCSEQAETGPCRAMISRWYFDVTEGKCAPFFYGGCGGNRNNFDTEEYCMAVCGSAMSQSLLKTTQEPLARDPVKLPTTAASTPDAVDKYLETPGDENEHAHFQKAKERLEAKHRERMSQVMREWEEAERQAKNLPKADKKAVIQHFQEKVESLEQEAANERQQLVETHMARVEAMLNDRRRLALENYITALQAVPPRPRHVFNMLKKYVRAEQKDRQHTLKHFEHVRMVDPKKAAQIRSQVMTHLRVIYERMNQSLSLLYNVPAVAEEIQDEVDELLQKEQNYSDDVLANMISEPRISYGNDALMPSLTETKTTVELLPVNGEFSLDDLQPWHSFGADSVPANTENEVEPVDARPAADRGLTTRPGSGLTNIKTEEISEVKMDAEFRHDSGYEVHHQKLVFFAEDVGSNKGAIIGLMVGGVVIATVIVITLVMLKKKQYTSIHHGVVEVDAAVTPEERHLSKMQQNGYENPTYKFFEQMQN
How it was run: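 IC50 by ThT fluorescence (excitation 446 nm, emission 490 nm). Computed only where inhibition of self-induced Aβ1-42 aggregation at 25 μM exceeded 90%. Triplicate; mean of three independent experiments.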

Acetylcholinesterase = molecular target: T1, Acetylcholinesterase (Rattus norvegicus, UniProt P37136); assay: Inhibition of rat cortex homogenate acetylcholinesterase by Ellman's method
T1 sequence (P37136 whole entry): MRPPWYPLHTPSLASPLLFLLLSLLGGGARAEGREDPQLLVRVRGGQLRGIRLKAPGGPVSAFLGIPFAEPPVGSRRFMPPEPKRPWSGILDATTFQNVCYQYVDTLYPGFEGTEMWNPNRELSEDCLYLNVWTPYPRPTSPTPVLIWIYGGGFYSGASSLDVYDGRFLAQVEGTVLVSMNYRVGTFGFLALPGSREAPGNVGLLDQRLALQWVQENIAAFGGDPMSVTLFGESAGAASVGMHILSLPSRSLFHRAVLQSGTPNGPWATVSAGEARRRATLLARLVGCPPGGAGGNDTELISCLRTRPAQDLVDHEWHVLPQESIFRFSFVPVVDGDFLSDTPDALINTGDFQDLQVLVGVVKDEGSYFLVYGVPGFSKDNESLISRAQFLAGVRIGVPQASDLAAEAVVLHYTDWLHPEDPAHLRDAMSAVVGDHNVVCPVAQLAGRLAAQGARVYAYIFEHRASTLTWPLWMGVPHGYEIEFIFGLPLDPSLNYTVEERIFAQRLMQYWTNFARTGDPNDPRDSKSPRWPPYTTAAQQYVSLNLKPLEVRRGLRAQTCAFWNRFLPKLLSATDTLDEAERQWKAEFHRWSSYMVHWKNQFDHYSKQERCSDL

Butyrylcholinesterase = Butyrylcholinesterase (Rattus norvegicus, UniProt Q9JKC1); assay: Inhibition of rat serum BuChE by Ellman's method
Butyrylcholinesterase, sequence (Q9JKC1 whole entry): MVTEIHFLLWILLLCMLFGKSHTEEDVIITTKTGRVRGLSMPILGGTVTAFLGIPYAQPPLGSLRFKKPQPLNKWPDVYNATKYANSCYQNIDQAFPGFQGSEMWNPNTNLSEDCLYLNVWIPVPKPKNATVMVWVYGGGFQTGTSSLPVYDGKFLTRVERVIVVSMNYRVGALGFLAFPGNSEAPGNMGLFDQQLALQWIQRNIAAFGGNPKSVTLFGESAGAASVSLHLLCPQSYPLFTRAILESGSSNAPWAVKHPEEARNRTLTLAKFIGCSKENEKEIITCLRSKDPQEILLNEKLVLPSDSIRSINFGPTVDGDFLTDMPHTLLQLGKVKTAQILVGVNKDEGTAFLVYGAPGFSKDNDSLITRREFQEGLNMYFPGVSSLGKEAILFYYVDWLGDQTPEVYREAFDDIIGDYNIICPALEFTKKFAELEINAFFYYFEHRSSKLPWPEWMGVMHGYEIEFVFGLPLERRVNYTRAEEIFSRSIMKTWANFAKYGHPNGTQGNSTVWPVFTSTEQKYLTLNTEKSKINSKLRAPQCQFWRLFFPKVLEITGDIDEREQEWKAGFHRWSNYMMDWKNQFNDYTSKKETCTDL

[2] = molecular target: Acetylcholinesterase (Electrophorus electricus) (UniProt O42275); assay: Mixed type inhibition of electric eel AChE assessed as increase in Km by reciprocal Lineweaver-Burk plot analysis; settings: dose 0.5-2 µM
Acetylcholinesterase (Electrophorus electricus), sequence (O42275 24-633 limits assumed): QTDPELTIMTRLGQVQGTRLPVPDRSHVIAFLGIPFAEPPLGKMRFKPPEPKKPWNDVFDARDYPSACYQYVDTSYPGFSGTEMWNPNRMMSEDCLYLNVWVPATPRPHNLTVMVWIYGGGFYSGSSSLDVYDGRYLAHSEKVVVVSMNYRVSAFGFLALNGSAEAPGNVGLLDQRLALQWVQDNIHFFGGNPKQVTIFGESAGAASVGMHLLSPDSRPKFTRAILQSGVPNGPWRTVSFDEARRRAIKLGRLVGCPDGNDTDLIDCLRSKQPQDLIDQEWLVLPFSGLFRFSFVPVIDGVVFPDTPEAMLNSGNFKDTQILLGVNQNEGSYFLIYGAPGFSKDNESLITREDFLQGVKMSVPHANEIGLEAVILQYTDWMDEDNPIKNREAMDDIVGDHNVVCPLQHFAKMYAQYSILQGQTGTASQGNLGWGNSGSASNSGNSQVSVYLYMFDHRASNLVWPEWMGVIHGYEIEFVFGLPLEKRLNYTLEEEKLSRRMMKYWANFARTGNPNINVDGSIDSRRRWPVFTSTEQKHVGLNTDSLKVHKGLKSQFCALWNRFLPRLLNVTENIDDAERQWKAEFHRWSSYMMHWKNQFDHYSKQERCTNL

[3] = Metal chelating activity assessed as compound Zn2+ complex formation by UV-Visible spectrophotometry
How it was run: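 UV-vis spectra recorded from 200 to 600 nm on a multimode reader. Metals tested as CuCl2, FeSO4, ZnCl2 and AlCl3.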

PC-12 = assay: Neuroprotective activity against H2O2-induced cytotoxicity in rat PC12 cells assessed as increase in cell viability by MTT assay; assay type: functional, cell-based
How it was run: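 PC12 cells exposed to 100 μM H2O2, with or without compound. Viability read by MTT reduction relative to control. Trolox 100 μM is the reference.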

[4] = Acute toxicity in KM mouse assessed as mortality upto 1000 mg/kg,po administered as single dose measured for 14 days; assay type: organism-based; settings: in vivo, 336 h, time 14 day

Which IC50 [1] does the source give for CCN(CCCCOc1ccc(C(=O)/C=C/c2ccc(N(C)C)cc2)c(O)c1)Cc1ccccc1N(C)C here?
Its IC50 is 880 nM.

What about the IC50 (Acetylcholinesterase) of the same compound?
Its IC50 is 130 nM.

What about the IC50 (Butyrylcholinesterase) of the same compound?
Its IC50 is 236000 nM.

What about the inhibition [2] of the same compound?
The inhibition was “Active”.

What about the Activity [3] of the same compound?
Its Activity is “inactive”.

And the Activity (PC-12)?
The Activity was “Dose-Dependent Effect”.

What about the Activity [4] of the same compound?
Its Activity is “Non-Toxic”.
